Laboratory results published in ChEMBL document CHEMBL1687834, “Identification and characterization of persistent intracellular human immunodeficiency virus type 1 integrase strand transfer inhibitor activity” (Antimicrob Agents Chemother, 2011).
Calls of active or inactive are those of the source. The calls are words filed in the database; no cut-off is given here.

Experiments:
[1] = system: Human immunodeficiency virus 1; test: Antiviral activity against single-round HIV1 NLX.Lux-R harboring inactivating mutations in env, vpr and carries firefly luciferase gene in place of nef infected in human HeLa-T4 cells assessed as luciferase activity after 48 hrs […]; type: functional, organism-based; details: Human immunodeficiency virus 1, HeLaT4, 48 h
Outline: (§1)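 HeLa-T4 cells infected in duplicate for 2 h with 105 RT-cpm VSV-G-pseudotyped HIV-Luc (MOI ~0.01) with serial drug dilutions, washed and re-fed with the same drug. Luciferase normalized to total protein at 48 h, minus matched integrase-mutant N/N-Luc background. EC50/EC95 by GROWTH fit, ≥3 experiments; CC50 by WST-1 on HeLa-T4; SI = CC50/EC50.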

[2] = Selectivity index, ratio of CC50 for human HeLa-T4 cells to EC50 for single-round HIV1 NLX.Lux-R harboring inactivating mutations in env, vpr and carries firefly luciferase gene in place of nef; type: toxicity, cell-based; details: read-out: Ratio CC50/EC50; outline: as §1
[3] = system: Human immunodeficiency virus 1; test: Antiviral activity against single-round HIV1 NLX.Lux-R harboring inactivating mutations in env, vpr and carries firefly luciferase gene in place of nef infected in human HeLa-T4 cells assessed as inhibition of 2 mins magnetic nanopartials-medated infectivity after 48 hrs luciferase assay; type: functional, organism-based; details: for EC50: Human immunodeficiency virus 1, HeLaT4
Outline: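 HeLa-T4 cells infected with virus dialysed against HS buffer (pH 7.3, 24 h, 4°C), plus 1.5% FBS, preincubated 5 min with 0.5 mg/ml magnetite nanoparticles. Added at 1:13 (vol/vol) final, 2 min under ~1 T, washed three or four times. Incubated at 37°C; luciferase read at 48 h.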

[4] = Cytotoxicity against human HeLaT4 cells by WST-1 assay; type: cell-based
Outline: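 HeLa-T4 cells grown in DMEM with 10% FBS, 100 IU/ml penicillin and 100 μg/ml streptomycin; drug cytotoxicity measured by WST-1 read-out, with drugs tested up to 100 μM; 50% cytotoxic concentration (CC50) reported.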

[5] = system: Human immunodeficiency virus 1; test: Antiviral activity against single-round HIV1 NLX.Lux-R harboring inactivating mutations in env, vpr and carries firefly luciferase gene in place of nef assessed as level of infection using human HeLaT4 cells pretreated for 24 hrs followed by exposed to virus immediately after 3 times compound washout; type: functional, organism-based; details: Human immunodeficiency virus 1, HeLaT4
Outline: (§2)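 HeLa-T4 cells pretreated 24 h with 100× EC95 drug, washed three times, then infected with VSV-G-pseudotyped HIV-Luc at 0, 2, 4, 8 or 12 h after washing. Virus removed by three washes at 2 h; lysis at 48 h. Luciferase normalized to protein, percent of no-drug control, Student's t test. Washout EC50 from immediate infection; ratio to standard EC50; ≥3 experiments in duplicate.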

[6] = system: Human immunodeficiency virus 1; test: Antiviral activity against HIV1 NL4-3.Luc in human PBMC assessed as infectivity treated for 24 hrs by luciferase assay; type: functional, organism-based; details: Human immunodeficiency virus 1, 24 h
[7] = system: Human immunodeficiency virus 1; test: Antiviral activity against single-round HIV1 NLX.Lux-R harboring inactivating mutations in env, vpr and carries firefly luciferase gene in place of nef infected in human HeLa-T4 cells assessed as time required to cause 50% loss in compound potency at 10 times EC95 by time-of-addition assay; type: functional
Outline: (§3)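 Time-of-addition: drug at 10× or 100× EC95 added to HIV-Luc-infected HeLa-T4 cultures at set times after infection. Lysis at 48 h; luciferase as percent of no-drug cells. The time giving 50% inhibition versus the no-drug control was read from the curves.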

[8] = system: Human immunodeficiency virus 1; test: Antiviral activity against single-round HIV1 NLX.Lux-R harboring inactivating mutations in env, vpr and carries firefly luciferase gene in place of nef assessed as suppression of 2 mins magnetic nanopartials-medated residual infection in human HeLaT4 cells treated at 100 time EC95 for 1 measured after 11 hrs of 3 times compound washout and rewashed 48 hrs post infection by time-of-addition pulse assay relative to untreated control; type: functional
Outline: (§4)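 Pulse time-of-addition: dialysed virus preincubated with magnetite nanoparticles, added to HeLa-T4 cells, 2 min under ~1 T magnetic field, then washed. At set times after infection, cells pulsed 1 h with 100× EC95 drug, washed three times and cultured drug-free. Lysis at 48 h postinfection; luciferase given as percent of no-drug control.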

[9] = system: Human immunodeficiency virus 1; test: Ratio of EC50 for HIV1 NL4-3.Luc assessed as infectivity using human MDM pretreated for 24 hrs followed by exposed to virus after compound washout to standard EC50 for HIV1 NL4-3.Luc; type: functional
[10] = system: Human immunodeficiency virus 1; test: Antiviral activity against single-round HIV1 NLX.Lux-R harboring inactivating mutations in env, vpr and carries firefly luciferase gene in place of nef infected in human HeLa-T4 cells assessed as time required to 50% inhibition of infection at 10 times EC95 by time-of-addition assay; type: functional; outline: as §3
[11] = system: Human immunodeficiency virus 1; test: Antiviral activity against single-round HIV1 NLX.Lux-R harboring inactivating mutations in env, vpr and carries firefly luciferase gene in place of nef infected in human HeLa-T4 cells assessed as time required to 50% inhibition of infection at 100 times EC95 by time-of-addition assay; type: functional; outline: as §3
[12] = system: Human immunodeficiency virus 1; test: Ratio of EC50 for single-round HIV1 NLX.Lux-R harboring inactivating mutations in env, vpr and carries firefly luciferase gene in place of nef assessed as level of infection using human HeLaT4 cells pretreated for 24 hrs followed by exposed to virus immediately after 3 times compound washout to standard EC50 for HIV1 NLX.Lux-R; type: functional; outline: as §2
[13] = system: Human immunodeficiency virus 1; test: Antiviral activity against HIV1 NL4-3.Luc assessed as infectivity using human PBMC pretreated for 24 hrs followed by exposed to virus after compound washout measured after 2 to 3 days by luciferase assay; type: functional, organism-based
[14] = system: Human immunodeficiency virus 1; test: Antiviral activity against HIV1 NL4-3.Luc in human MDM assessed as infectivity treated for 24 hrs by luciferase assay; type: functional, organism-based; details: Human immunodeficiency virus 1, 24 h
[15] = system: Human immunodeficiency virus 1; test: Antiviral activity against single-round HIV1 NLX.Lux-R harboring inactivating mutations in env, vpr and carries firefly luciferase gene in place of nef assessed as level of infection using human HeLaT4 cells pretreated at 100 time EC95 for 24 hrs followed by exposed to virus after 12 hrs of 3 times compound washout relative to untreated control cells; type: functional, organism-based; outline: as §2
[16] = system: Human immunodeficiency virus 1; test: Antiviral activity against single-round HIV1 NLX.Lux-R harboring inactivating mutations in env, vpr and carries firefly luciferase gene in place of nef assessed as level of 2 mins magnetic nanopartials-medated infection in human HeLaT4 cells treated for 1 measured after of 3 times compound washout and rewashed 48 hrs post infection by time-of-addition pulse assay; type: functional; outline: as §4
[17] = system: Human immunodeficiency virus 1; test: Antiviral activity against HIV1 NL4-3.Luc assessed as infectivity using human MDM pretreated for 24 hrs followed by exposed to virus after compound washout measured after 2 to 3 days by luciferase assay; type: functional, organism-based
[18] = system: Human immunodeficiency virus 1; test: Ratio of EC50 for HIV1 NL4-3.Luc assessed as infectivity using human PBMC pretreated for 24 hrs followed by exposed to virus after compound washout to standard EC50 for HIV1 NL4-3.Luc; type: functional
[19] = system: Human immunodeficiency virus 1; test: Antiviral activity against single-round HIV1 NLX.Lux-R harboring inactivating mutations in env, vpr and carries firefly luciferase gene in place of nef assessed as level of infection using human HeLaT4 cells pretreated at 100 time EC95 for 24 hrs followed by exposed to virus immediately after 3 times compound washout relative to untreated control cells; type: functional; outline: as §2
[20] = Drug uptake in human HeLaT4 cells assessed as compound persist measured after 3 times washout at 100 time EC95 for HIV1 for 24 hrs; type: ADME, cell-based; details: helat4, 24 h; outline: as §2
[21] = system: Human immunodeficiency virus 1; test: Antiviral activity against single-round HIV1 NLX.Lux-R harboring inactivating mutations in env, vpr and carries firefly luciferase gene in place of nef assessed as level of 2 mins magnetic nanopartials-medated infection in human HeLaT4 cells treated at 100 time EC95 for 1 measured after 3 hrs of 3 times compound washout and rewashed 48 hrs post infection by time-of-addition pulse assay relative to untreated control at 4 hr time point; type: functional; outline: as §4
[22] = system: Human immunodeficiency virus 1; test: Antiviral activity against single-round HIV1 NLX.Lux-R harboring inactivating mutations in env, vpr and carries firefly luciferase gene in place of nef assessed as level of 2 mins magnetic nanopartials-medated residual infection in human HeLaT4 cells treated at 100 time EC95 for 1 measured after 3 hrs of 3 times compound washout and rewashed 48 hrs post infection by time-of-addition pulse assay; type: functional; outline: as §4
[23] = system: Human immunodeficiency virus 1; test: Antiviral activity against single-round HIV1 NLX.Lux-R harboring inactivating mutations in env, vpr and carries firefly luciferase gene in place of nef assessed as level of infection using human HeLaT4 cells pretreated at 100 time EC95 for 24 hrs followed by exposed to virus after 2 to 4 hrs of 3 times compound washout relative to untreated control cells; type: functional; outline: as §2
[24] = system: Human immunodeficiency virus 1; test: Antiviral activity against single-round HIV1 NLX.Lux-R harboring inactivating mutations in env, vpr and carries firefly luciferase gene in place of nef assessed as level of infection using human HeLaT4 cells pretreated at 100 time EC95 for 24 hrs followed by exposed to virus after 8 hrs of 3 times compound washout relative to untreated control cells; type: functional, organism-based; outline: as §2

## O=C1Nc2ccc(Cl)cc2[C@@](C#CC2CC2)(C(F)(F)F)O1 [EFAVIRENZ]
[1]
  EC50: 1.1 nM
  EC95: 8 nM
[2]
  selectivity ratio: 31800
[3]
  Activity: Dose-dependent effect
  EC50: 1000 nM
[4]
  CC50: 35000 nM

## COc1cc2c(cc1Cc1cccc(Cl)c1F)c(=O)c(C(=O)O)cn2[C@H](CO)C(C)C [ELVITEGRAVIR]
[5]
  EC50: 60 nM
[6]
  EC50: 0.3 nM
  EC95: 7.4 nM
[7]
  Time: 11.1 h
[8]
  fold change (FC): 2
[1]
  EC50: 2.9 nM
  EC95: 37 nM
[9]
  Ratio EC50: 50
[2]
  selectivity ratio: 11700
[10]
  Time: 10.1 h
[11]
  Time: 11.3 h
[12]
  Ratio EC50: 20.7
[13]
  EC50: 36 nM
[14]
  EC50: 0.5 nM
  EC95: 8.2 nM
[15]
  Activity: Active
[3]
  Activity: Dose-dependent effect
  EC50: 3400 nM
[16]
  EC98.6: 75 nM
[17]
  EC50: 25 nM
[4]
  CC50: 34000 nM
[18]
  Ratio EC50: 120

## Cc1ccnc2c1NC(=O)c1cccnc1N2C1CC1 [NEVIRAPINE]
[5]
  EC50: > 100000 nM
[6]
  EC50: 41 nM
  EC95: 690 nM
[7]
  Time: 7.2 h
[1]
  EC50: 73 nM
  EC95: 680 nM
[9]
  Ratio EC50: >3703
[2]
  selectivity ratio: > 1370
[12]
  Ratio EC50: >1370
[13]
  EC50: > 100000 nM
[14]
  EC50: 27 nM
  EC95: 640 nM
[19]
  Activity: inactive
[20]
  Drug uptake: Not Active
[17]
  EC50: > 100000 nM
[4]
  CC50: > 100000 nM
[18]
  Ratio EC50: >2439
[21]
  Activity: 23%

## Cc1nnc(C(=O)NC(C)(C)c2nc(C(=O)NCc3ccc(F)cc3)c(O)c(=O)n2C)o1 [RALTEGRAVIR]
[22]
  Activity: 9%
[5]
  EC50: 4600 nM
[6]
  EC50: 2.4 nM
  EC95: 48 nM
[7]
  Time: 10.2 h
[8]
  fold change (FC): 2
[1]
  EC50: 77 nM
  EC95: 810 nM
[9]
  Ratio EC50: 1140
[2]
  selectivity ratio: > 1300
[23]
  Activity: 50%
[10]
  Time: 10.5 h
[11]
  Time: 12.7 h
[12]
  Ratio EC50: 547.6
[13]
  EC50: 3300 nM
[14]
  EC50: 4.3 nM
  EC95: 80 nM
[19]
  Activity: 19%
[16]; Human immunodeficiency virus 1, HeLaT4
  EC91: 0.073 µM
[17]
  EC50: 4900 nM
[4]
  CC50: > 100000 nM
[18]
  Ratio EC50: 1375

## CC(C)OC(=O)OCOP(=O)(CO[C@H](C)Cn1cnc2c(N)ncnc21)OCOC(=O)OC(C)C.O=C(O)/C=C/C(=O)O [TENOFOVIR DISOPROXIL FUMARATE]
[5]
  EC50: 120 nM
[6]
  EC50: 46 nM
  EC95: 720 nM
[1]
  EC50: 2.9 nM
  EC95: 37 nM
[9]
  Ratio EC50: 1.2
[2]
  selectivity ratio: 11700
[12]
  Ratio EC50: 4
[13]
  EC50: 55 nM
[14]
  EC50: 28 nM
  EC95: 520 nM
[15]
  Activity: Active
[20]
  Drug uptake: Active
[16]
  EC99.6: 0.95 µM
[17]
  EC50: 34 nM
[4]
  CC50: 34000 nM
[18]
  Ratio EC50: 1.2

## Cc1cn([C@H]2C[C@H](N=[N+]=[N-])[C@@H](CO)O2)c(=O)[nH]c1=O [ZIDOVUDINE]
[5]
  EC50: 4600 nM
[7]
  Time: 4.8 h
[1]
  EC50: 8.4 nM
  EC95: 90 nM
[2]
  selectivity ratio: > 11900
[23]
  Activity: 40%
[12]
  Ratio EC50: 59.7
[24]
  Activity: inactive
[19]
  Activity: 18%
[20]
  Drug uptake: Active
[4]
  CC50: > 100000 nM
